Calls of active or inactive are those of the source.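 Rule for the calls, unless noted: active = GFP response above 150% of the DMSO level; inconclusive = fewer than 70 events counted for a yeast strain; inactive = the rest.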
What was measured:
[1] = RPL19A-GFP modulators, yeast TOR pathway, confirmation, cell-based, S. cerevisiae, flow cytometry, cherry picks, mother/daughter gates (AID 2270;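 active = GFP response below 50% of the DMSO control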); settings: S. cerevisiae RPL19A-GFP strain, 3 h, at 10 µM, stronger effect = lower value, 100 = same GFP as DMSO wells
[2] = LAP4-GFP expression modulators in yeast, confirmation, cell-based, cherry picks, flow cytometry, mother/daughter gates (AID 2271;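 active = GFP response above 150% of the DMSO control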;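 note: ratio of sample to DMSO plate mean so 100% equals DMSO level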); settings: S. cerevisiae LAP4-GFP strain, 3 h, at 10 µM, stronger effect = higher value, 100 means same as DMSO control
In short: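 Test system: GFP-fusion yeast strain. Medium: synthetic complete (SC) yeast growth medium. Timing: 3 h treatment at 30 °C with rotation. Measured by: GFP by flow cytometry. Control set: positive rapamycin (400 ng/mL), negative DMSO.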

[3] = modulators of MEP2-GFP levels in yeast, confirmation, S. cerevisiae, flow cytometry GFP, cherry picks (AID 2272;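 active = GFP response above 150% of the DMSO control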;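 note: ratio of well signal to plate DMSO mean so 100% equals DMSO level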); settings: S. cerevisiae MEP2-GFP strain, 3 h, at 10 µM, stronger effect = higher value
[4] = AGP1-GFP expression modulators, hit retest, confirmation, cell-based, flow cytometry, S. cerevisiae, cherry picks (AID 2273);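 note: median GFP channel fluorescence over the whole cell population gate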; settings: S. cerevisiae AGP1-GFP strain, 3 h, at 10 µM
[5] = modulators of CIT2-GFP expression in yeast, confirmation, S. cerevisiae, GFP fusion, cherry picks, mother/daughter gates (AID 2274); settings: S. cerevisiae CIT2-GFP strain, flow cytometry, 3 h, at 10 µM, stronger effect = higher value
[6] = measured here: daughter cell gate
[7] = measured here: mother cell gate
[8] = measured here: daughter cell gate response
[9] = measured here: mother cell gate response

Structure (SMILES) | GFP response vs DMSO [1] | GFP response vs DMSO [1, 6] | GFP response vs DMSO [1, 7] | GFP response relative to DMSO [2] | GFP response relative to DMSO [2, 8] | GFP response relative to DMSO [2, 9] | GFP response vs DMSO [3] | GFP response, % of DMSO [4] | GFP response, % of DMSO [5] | GFP response, % of DMSO [5, 6] | GFP response, % of DMSO [5, 7]
Cc1cccn2c(=O)c(/C=C(\C#N)C(N)=O)c(N3CCN(Cc4ccc5c(c4)OCO5)CC3)nc12 | 101% (inactive) | 101% | 102% | 101% (inactive) | 103% | 101% | 101% (inactive) | 100% (inactive) | 110% (inactive) | 110% | 112%
Cc1nc(Sc2ccc(Br)cc2)c(C#N)c(C)c1[N+](=O)[O-] | 106% (inactive) | 105% | 104% | 98.2% (inactive) | 97.5% | 98.4% | 101% (inactive) | 96.1% (inactive) | 98.8% (inactive) | 97.4% | 76%
Cc1cc(O)c(C(=O)/C=C/c2ccccc2O)c(=O)o1 | 101% (inactive) | 98.9% | 101% | 119% (inactive) | 109% | 125% | 105% (inactive) | 90.2% (inactive) | 89.8% (inactive) | 91.7% | 86.7%
CCc1noc(C)c1C(=O)Nc1nc(-c2cc(C)ccc2C)c(C)s1 | 103% (inactive) | 103% | 103% | 95% (inactive) | 95.6% | 99.3% | 100% (inactive) | 94.1% (inactive) | 106% (inactive) | 99.7% | 107%
Cc1ccc(C2CC(c3cccs3)=NN2S(=O)(=O)c2ccc(C)cc2)cc1 (configuration not stated) | 101% (inactive) | 100% | 102% | 98.2% (inactive) | 97.5% | 97.3% | 109% (inactive) | 99% (inactive) | 98.8% (inactive) | 97.4% | 98.1%
O=[N+]([O-])c1cc(C(F)(F)F)ccc1Sc1ccccn1 | 102% (inactive) | 101% | 101% | 97.4% (inactive) | 98.7% | 98.3% | 102% (inactive) | 99.2% (inactive) | 104% (inactive) | 103% | 103%
O=C1c2ccsc2SCCN1Cc1ccc(F)cc1 | 97% (inactive) | 94.4% | 100% | 111% (inactive) | 110% | 113% | 90.5% (inactive) | 97.3% (inactive) | 100% (inactive) | 103% | 89.5%
CCCc1[nH]nc2c1C(c1ccc(OCCN3CCOCC3)c(OC)c1)C(C#N)=C(N)O2 (configuration not stated) | 96.6% (inactive) | 96.4% | 98.2% | 97.9% (inactive) | 99.2% | 96.1% | 102% (inactive) | 93.9% (inactive) | 101% (inactive) | 103% | 101%
CCCc1[nH]nc2c1C(c1cccnc1)C(C#N)=C(N)O2 (configuration not stated) | 98.6% (inactive) | 97.9% | 99.2% | 99.2% (inactive) | 97.6% | 98.3% | 96.2% (inactive) | 103% (inactive) | 101% (inactive) | 99.1% | 99.7%
CCN(CC)N=Nc1[nH]nc2nc(C)cc(C)c12 | 127% (inactive) | 103% | 118% | 120% (inactive) | 102% | 116% | 137% (inactive) | 120% (inactive) | 133% (inactive) | 123% | 134%
CC(=O)S[C@@H]1CC2=CC(=O)CC[C@]2(C)[C@H]2CC[C@@]3(C)[C@@H](CC[C@@]34CCC(=O)O4)[C@H]12 | 101% (inactive) | 99.2% | 100% | 97.4% (inactive) | 97.2% | 98.3% | 100% (inactive) | 95.9% (inactive) | 99.1% (inactive) | 96.5% | 98.7%
O=C(Nc1c2ccccc2nc2ccccc12)C(Cl)(Cl)Cl | 91.7% (inactive) | 77.9% | 83.4% | 88.7% (inactive) | 87.3% | 94.1% | 98.8% (inactive) | 87.8% (inactive) | 95.9% (inactive) | 77.8% | 70.8%
COc1ccc(/C=C2\Sc3ccc(C(=O)N4CCc5ccccc5C4)cc3N(C)C2=O)cc1 | 98.4% (inactive) | 97.4% | 99.5% | 99.2% (inactive) | 99.2% | 98.3% | 102% (inactive) | 102% (inactive) | 99.7% (inactive) | 99.1% | 98.5%
COc1cc(NC(=O)c2cccc([N+](=O)[O-])c2)ccc1NC(=O)c1cc2ccccc2o1 | 98% (inactive) | 99.9% | 97.8% | 94.9% (inactive) | 98.2% | 95.1% | 101% (inactive) | 100% (inactive) | 107% (inactive) | 105% | 108%
CCCc1cc(=O)n(-c2nc3ccccc3s2)[nH]1 | 102% (inactive) | 102% | 101% | 101% (inactive) | 101% | 99.4% | 99% (inactive) | 104% (inactive) | 97.3% (inactive) | 97.4% | 96.8%
COc1ccc(OCC(O)CNC(=O)/C=C/c2cccc([N+](=O)[O-])c2)cc1 (configuration not stated) | 100% (inactive) | 100% | 100% | 104% (inactive) | 102% | 104% | 101% (inactive) | 107% (inactive) | 103% (inactive) | 103% | 104%
Cc1ccc(NC(=O)c2ccccc2)cc1 | 100% (inactive) | 99% | 100% | 98.7% (inactive) | 100% | 100% | 100% (inactive) | 91.5% (inactive) | 96.5% (inactive) | 96.5% | 93.4%
